Reference: ChEMBL document CHEMBL3608276, “Phenolic Compounds from the Leaves and Twigs of Osteomeles schwerinae That Inhibit Rat Lens Aldose Reductase and Vessel Dilation in Zebrafish Larvae” (J Nat Prod, 2015)

Key:
[1] = target: Aldo-keto reductase family 1 member B1 (Rattus norvegicus, UniProt P07943); experiment: Inhibition of Sprague-Dawley rat lense aldose reductase using DL-glyceraldehyde as substrate by spectrofluorometric analysis
Procedure, shortened: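 Crude enzyme from lenses of 8-week-old Sprague–Dawley rats (100–150 g), homogenized in 135 mM Na,K-phosphate pH 7.0 with 0.5 mM PMSF and 10 mM 2-mercaptoethanol; 100000g supernatant used. Reaction in 135 mM phosphate pH 7.0, 100 mM Li2SO4, 0.03 mM NADPH, 1 mM DL-glyceraldehyde at 37 °C, NADPH-started, HCl-stopped. NADP converted with NaOH/imidazole at 60 °C 10 min; fluorescence ex 360/em 460 nm. IC50 from log-concentration regression of remaining activity; 100 μM cutoff.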

[2] = organism: Danio rerio; experiment: Toxicity in zebrafish embryo up to 20 uM; format: organism-based; conditions: in vivo
[3] = organism: Danio rerio; experiment: Reduction of high glucose-induced dilation of hyaloid-retinal vessel in flk:EGFP transgenic zebrafish embryo at 10 uM treated for day 3 to 6 postfertilization measured on day 6 by stereomicroscopic analysis relative to control; format: functional; set-up: scale not given: the % may be the effect or the level left
Procedure, shortened: (§1)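 flk:EGFP embryos, five per well at 3 dpf in egg water with 130 mM glucose, exposed to compound 3–6 dpf. Fixed in 4% paraformaldehyde at 6 dpf, lenses with vessels isolated by 3% trypsin (0.2 M Tris-HCl pH 7.8) 80 min at 37 °C. Hyaloid vessel diameter near the optic disc measured three times per lens, 10 larvae per group, triplicate; mean ± SEM, ANOVA/Dunnett versus high-glucose group.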

[4] = organism: Danio rerio; experiment: Reduction of high glucose-induced dilation of hyaloid-retinal vessels in flk:EGFP transgenic zebrafish embryo at 20 uM treated for day 3 to 6 postfertilization measured on day 6 by stereomicroscopic analysis relative to control; format: functional; set-up: scale not given: the % may be the effect or the level left; procedure, shortened: as §1

Row | IC50 [1] [µM] | Compound | Activity [2] | Activity [3] [%] | Activity [4] [%]
1 | 28.7 | O=C(O)CC1(CC(=O)O)CCCC1 | – | – | –
2 | > 100 | COc1cc([C@H]2O[C@H](c3cc(OC)c(O)c(OC)c3)[C@@H](CO)[C@@H]2CO)cc(OC)c1O [HUAZHONGILEXIN] | – | – | –
3 | > 100 | COc1cc([C@H]2O[C@H](c3cc(OC)c(O)c(OC)c3)[C@@H](CO[C@@H]3O[C@@H](C)[C@H](O)[C@@H](O)[C@H]3O)[C@@H]2CO)cc(OC)c1O | – | – | –
4 | 5.6 | COc1cc(O[C@@H]2O[C@H](CO)[C@@H](O)[C@H](O)[C@H]2O)cc(-c2ccc(O)c(O)c2)c1 | Non-toxic | – | –
5 | 3.8 | COc1cc(OC)cc(-c2ccc(O)c(O[C@@H]3O[C@H](CO)[C@@H](O)[C@H](O)[C@H]3O)c2)c1 | Non-toxic | – | –
6 | 13.8 | COc1cc(O)cc(-c2ccc(O)c(O)c2)c1 | Non-toxic | 95 | 99
